This is a sample that favours compounds with a hit; in the whole collection about 8.2% have one here.
M1 antagonist: M1 muscarinic receptor (rat) antagonism; P08482; AID 628; B-score at 10 µM; CHO-M1 cells, Fluo-4 calcium, ACh EC80 antagonist mode; active compounds read low; 64,000 tested, 3.4% active;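 active means calcium fluorescence response, raw or row-and-column corrected B-score, differing from the plate sample mean either way at a set confidence level, mostly lower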
Target sequence (P08482 whole entry, looked up): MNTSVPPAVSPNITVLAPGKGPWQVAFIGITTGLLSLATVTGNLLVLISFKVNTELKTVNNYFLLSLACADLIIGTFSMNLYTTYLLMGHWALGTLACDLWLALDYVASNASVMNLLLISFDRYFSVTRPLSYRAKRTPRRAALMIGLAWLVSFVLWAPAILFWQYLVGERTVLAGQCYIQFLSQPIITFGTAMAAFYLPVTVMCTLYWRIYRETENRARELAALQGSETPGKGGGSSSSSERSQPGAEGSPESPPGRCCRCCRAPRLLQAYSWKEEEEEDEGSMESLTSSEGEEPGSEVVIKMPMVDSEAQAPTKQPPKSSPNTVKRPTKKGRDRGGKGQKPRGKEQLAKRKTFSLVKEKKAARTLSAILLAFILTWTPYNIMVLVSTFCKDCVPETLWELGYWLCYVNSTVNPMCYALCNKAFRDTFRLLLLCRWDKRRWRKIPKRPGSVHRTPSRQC
RORA act: activates the human nuclear receptor RORA; AID 560; P35398; activation, % at 10 µM; 65,000 tested, 1.5% active; CHO-K1 Gal4-RORA LBD luciferase reporter, luminescence; percent increase over mock-subtracted basal signal;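 active means activation above the mean of all tested compounds plus 3 SD, cut at about 49% in these data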;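 further: 0% = DMSO-treated RORA cells and 100% = added signal equal to DMSO minus mock-transfected cells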
SF-1 act: activators of human nuclear receptor SF-1; Q13285; CHO-K1 Gal4-SF-1 LBD luciferase reporter; % increase over DMSO SF-1-specific signal; activation, % at 10 µM; 65,000 tested, 1.9% active; AID 522;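 active means activation above the mean activation of all tested compounds plus 3 SD, cut at about 50% in these data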
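Compound – one dose, 10 µM compound, 1% DMSO · Test system – transient Gal4-SF-1 LBD reporter, CHO-K1 · Input – 4,000 cells in each well · Read-out basis – percent activation relative to DMSO median and mock-transfected background · Replicates – single measurement per compound · Technique – steady-glow luciferase luminescence, read after 15 min reagent incubation · Timing – 20 h compound treatment, 37 °C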
M1 agonist: agonists of M1 muscarinic receptor | CHO-M1 cells, Fluo-4 calcium fluorescence, agonist mode; active compounds read high | B-score at 10 µM | 64,000 tested, 3% active | AID 626;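 active means fluorescence rise, raw or as B-score row- and column-corrected plate score, outside the 99.7% band of its plate's samples, either direction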
D1 allo mod: allosteric modulators of human D1 dopamine receptor | P21728 | HEK293 D1, CRE-luciferase, dopamine EC30 potentiation; actives deviate in either direction | B-score at 10 µM | 58,000 tested, 5.9% active | AID 641;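 active means luminescence count or its row- and column-corrected plate score outside the 99.7% band of the plate's sample wells, on either side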
HePTP inh: inhibitors of human HePTP phosphatase; recombinant HePTP phosphatase activity, OD absorbance; inhibition, % at 20 µM; 110,000 tested, 0.64% active; AID 521; in the data active means inhibition above about 50%;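 further: plate controls were vehicle for no effect and reference inhibitor for full effect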
* hit, by the source's call; . = not tested or not shown.

SMILES	M1 antagonist	RORA act	SF-1 act	M1 agonist	D1 allo mod	HePTP inh
COc1ccc(Nc2ncnc3c2cnn3-c2ccccc2)cc1	.	.	.	.	.	7
CCCN(CCO)Cc1ccc(Cl)c(Cl)c1	0.22	-8	0	-0.48	-1.4	-1
COc1cccc(N2CCN(C(=O)c3ccc4nc(N5CCCCC5)sc4c3)CC2)c1	-0.17	78*	89*	1.2	.	4
c1ccc(Cc2nnc3n2CCCCC3)cc1	-0.11	-23	10	-0.51	-0.082	-8
CCCc1cc(=O)n2[nH]c(-c3ccccc3)cc2n1	-0.57	52*	68*	0.048	-1	-8
O=C1[C@@H]2CSCN2C(=O)CN1CCc1cccc(F)c1	-0.34	-14	-3	-0.35	-0.32	5
COc1ccc(Br)cc1C(=O)Nc1ccc(N2CCOCC2)cc1	.	.	.	.	.	-4
Cc1ccc(OCCn2cc(C=C3C(=O)NC(=O)NC3=O)c3ccccc32)cc1C	.	.	.	.	.	10
CCN(CC)c1ccc(N2C(=O)/C(=C/c3ccc(C(=O)O)cc3)SC2=S)cc1	.	.	.	.	.	104*
CC(=O)N(C)c1ccc(NC(=O)c2ccccc2C(=O)O)cc1	1.3	3	0	-0.41	-1.3	10
Cc1ccc(CNc2ccc3c(c2)ncn3C)cc1	.	63*	57*	.	-0.78	4
CCOC(=O)C1=NNC(C(=O)c2ccc(Cl)cc2)C1c1ccc(OC)cc1 (stereo not given)	.	.	.	.	.	9
CCOC(=O)Cc1cc(=O)[nH]c(Nc2nc3ccccc3o2)n1	1	50*	11	0.14	.	3
Cc1ccc2nc(Nc3ncc4c(n3)CCCC4=O)nc(C)c2c1	-2.7*	14	-7	0.35	-0.37	4
COc1cc(/C=N/NC(=S)Cc2ccccc2)cc(OC)c1OC	.	.	.	.	.	104*
COc1c(Cl)ccc(Cl)c1C(=O)Nc1cccc(Br)c1	.	.	.	.	.	0
O=C(NCCN1CCCC1)c1ccc2c(=O)n(CCc3ccccc3)c(=O)[nH]c2c1	-0.16	13	-3	-1.3	-3.7*	9
O=C(Cc1ccccc1)Nc1ccccc1N1CCN(c2ccccc2)CC1	-0.15	3	-2	0.31	-1.1	6
O=C(COc1ccccc1)Nc1cccc([N+](=O)[O-])c1	.	.	.	.	.	3
CC1CCN(C(=O)CSc2nc3ccccc3[nH]2)CC1	0.071	61*	44	-0.096	-0.98	2
Cc1onc(-c2ccccc2)c1C(=O)Nc1ccc([N+](=O)[O-])cc1Br	.	.	.	.	.	104*
CCOc1ccc2nc(NC(=O)C(CC)Sc3nc(C)cc(=O)[nH]3)sc2c1 (stereo not given)	0.15	52*	23	-0.17	0.13	9
CCN1CCN(c2ccc(-n3c(C)nc4c(cnn4-c4ccccc4Cl)c3=O)cc2)CC1	-1.6	20	-4	0.19	-1.2	6
Cc1ccc(NC2=NC3(CCCCC3)N=C(N)N2)c(C)c1	0.18	-3	4	0.47	-4.1*	0
C=C(C)Cn1c(C(C)NC(=O)CCC)nc2ccccc21 (stereo not given)	-0.0082	-12	-7	0.21	0.32	-9
SMILES	M1 antagonist	RORA act	SF-1 act	M1 agonist	D1 allo mod	HePTP inh
C=CCn1c(-c2ccncc2)n[nH]c1=S	.	.	.	.	.	2
CC(NC(=O)c1cccs1)C(c1cccs1)N1CCN(Cc2ccccc2)CC1 (stereo not given)	-1.4	-5	-3	-0.46	-2.1*	12
Cc1ccc(C=C2C(=O)NC(=S)N(c3ccccc3Cl)C2=O)o1	.	.	.	.	.	65*
O=C(/C=C/c1ccc(Cl)cc1Cl)Nc1nn[nH]n1	.	.	.	.	.	87*
Cc1cccc2cc(CN(Cc3ccco3)S(=O)(=O)c3ccc4c(c3)OCCO4)c(=O)[nH]c12	0.44	22	23	-0.63	0.37	8
CCN(CC)C(=O)C(=O)N/N=C/c1ccc(Cl)cc1Cl	.	.	.	.	.	11
Cc1ccc(-c2csc(NC(=O)c3ccno3)n2)cc1	-0.98	60*	28	0.18	-0.27	4
O=C(CC1Nc2ccccc2NC1=O)c1ccccc1 (stereo not given)	-0.76	56*	31	3.9*	-1.5	9
CCOC(=O)c1ccc(Nc2cc(C)nc3ncnn23)cc1	-0.37	-6	-15	-1.3	-0.6	6
O=C(Nc1ccc2nc(-c3cccnc3)[nH]c2c1)c1ccco1	0.27	2	-4	0.19	-0.087	1
O=C1CCc2nc3ccccc3c(=O)n2N1	-0.32	1	-3	0.64	.	9
O=C1C2C3C=CC(C3)C2C(=O)N1c1ccc(-c2nc3ccccc3o2)cc1 (stereo not given)	0.33	73*	41	0.88	-0.89	8
Cc1ccc(NC(=O)c2noc3c2CCCCC3)cc1C	-0.042	-4	-1	0.45	0.26	8
COc1cccc(NC2=NC3(CCCCC3)N=C(N)N2)c1	-0.29	-8	6	-0.14	-2.7*	4
Cc1nc(NC(=O)c2ccccc2Br)sc1C	.	.	.	.	.	-1
O=C(NCCN1C(=O)C2C3C=CC(C3)C2C1=O)Nc1ccc(Br)cc1 (stereo not given)	0.32	84*	84*	-0.47	-0.27	-9
N#CC1=C(N)OC(c2ccccc2)=C(C#N)C1c1ccc2c(c1)OCO2 (stereo not given)	-0.089	2	-15	1.8	0.037	-4
CC(=O)Oc1ccc(-c2ccc(C(=O)O)cc2)cc1	1.4	6	-4	0.23	0.0087	3
COc1ccc(-c2ccc(-c3nnn(CC(C)=O)n3)cc2)cc1	-0.38	38	90*	0.26	-1.4	6
O=C(CN1C(=O)c2ccccc2C1=O)NCC1COc2ccccc2O1 (stereo not given)	1.2*	4	4	0.53	0.69	9
Cc1ccc(S(=O)(=O)NN2C(=O)/C(=C/c3cccc4ccccc34)SC2=S)cc1	.	.	.	.	.	3
O=C1c2ccc(-c3nc4ccccc4c(=O)o3)cc2C(=O)N1c1c[nH]c(=O)[nH]c1=O	.	.	.	.	.	3
Cc1cc(C(=O)NCc2cc(C)n(C)n2)sc1-c1ccccc1	-1.1	17	7	3*	-3.2*	4
CCOC(=O)c1cc2c(=O)n3ccccc3nc2n(CCOC)c1=NC(=O)C(C)(C)C	.	11	7	.	0.85	-8
CCC(=O)NCCc1cc2cc(C)c(C)cc2[nH]c1=O	1.1	1	-2	0.22	-0.36	0
SMILES	M1 antagonist	RORA act	SF-1 act	M1 agonist	D1 allo mod	HePTP inh
CCCC1C2CN(C(C)C)CC=C2C(C#N)=C(N)C1(C#N)C#N (stereo not given)	0.61	-5	-4	8.3*	0.29	-1
O=C(Nc1ccc2oc(-c3ccncc3)nc2c1)c1cccnc1	.	.	.	.	.	-6
O=C(Nc1nnc(-c2ccco2)s1)c1ccccc1	-0.35	37	12	-0.019	-4.5*	7
COc1ccccc1N(CC(=O)NC(C)(C)C)S(=O)(=O)c1ccccc1	.	.	.	.	.	106*
C=CCOc1ccc2c(C)cc(=O)oc2c1I	.	.	.	.	.	104*
Cc1cccc(/N=C/c2c(O)cc(C)oc2=O)n1	0.9	1	6	-0.49	0.29	.
